Results as given in ChEMBL document CHEMBL3627629 (Bioorg Med Chem Lett, 2015).

Columns and labels:
Assay type in all cases: cell-based
[1] = target: T1, Muscarinic acetylcholine receptor M1 (Homo sapiens, UniProt P11229); experiment: Displacement of [3H]NMS from human muscarinic M1 receptor expressed in CHO cells after 2 hrs by liquid scintillation spectrometry analysis
T1 sequence (P11229 whole entry): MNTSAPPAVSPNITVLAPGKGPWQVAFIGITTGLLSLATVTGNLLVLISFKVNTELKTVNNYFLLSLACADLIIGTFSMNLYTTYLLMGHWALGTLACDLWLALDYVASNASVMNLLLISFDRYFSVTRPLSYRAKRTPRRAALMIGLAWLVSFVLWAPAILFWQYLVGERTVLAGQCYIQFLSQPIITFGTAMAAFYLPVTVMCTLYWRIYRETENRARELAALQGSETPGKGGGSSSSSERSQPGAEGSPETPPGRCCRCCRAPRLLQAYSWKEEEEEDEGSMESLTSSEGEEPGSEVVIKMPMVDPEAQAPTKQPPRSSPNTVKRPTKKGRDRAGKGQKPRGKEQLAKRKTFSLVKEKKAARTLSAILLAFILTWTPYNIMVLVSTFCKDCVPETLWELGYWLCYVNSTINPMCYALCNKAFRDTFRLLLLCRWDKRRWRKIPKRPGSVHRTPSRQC
Outline: (§1)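 Membranes from CHO cells stably expressing recombinant human receptor: 10 µg protein/well for M1 and M5, 3 µg for M3. Incubated with 0.3 nM [3H]NMS and 1 nM–100 µM analog in 50 mM Tris-HCl pH 7.4, 2 h at 25 °C. Nonspecific binding defined with 1 µM atropine. GF/B filtration, washed three times. Ki from IC50 by Cheng-Prusoff. Three independent experiments in duplicate, mean ± SEM.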

[2] = target: Muscarinic acetylcholine receptor M3 (Homo sapiens, UniProt P20309); experiment: Displacement of [3H]NMS from human muscarinic M3 receptor expressed in CHO cells after 2 hrs by liquid scintillation spectrometry analysis; outline: as §1
[3] = target: T2, Muscarinic acetylcholine receptor M5 (Homo sapiens, UniProt P08912); experiment: Displacement of [3H]NMS from human muscarinic M5 receptor expressed in CHO cells after 2 hrs by liquid scintillation spectrometry analysis; outline: as §1
T2 sequence (P08912 whole entry): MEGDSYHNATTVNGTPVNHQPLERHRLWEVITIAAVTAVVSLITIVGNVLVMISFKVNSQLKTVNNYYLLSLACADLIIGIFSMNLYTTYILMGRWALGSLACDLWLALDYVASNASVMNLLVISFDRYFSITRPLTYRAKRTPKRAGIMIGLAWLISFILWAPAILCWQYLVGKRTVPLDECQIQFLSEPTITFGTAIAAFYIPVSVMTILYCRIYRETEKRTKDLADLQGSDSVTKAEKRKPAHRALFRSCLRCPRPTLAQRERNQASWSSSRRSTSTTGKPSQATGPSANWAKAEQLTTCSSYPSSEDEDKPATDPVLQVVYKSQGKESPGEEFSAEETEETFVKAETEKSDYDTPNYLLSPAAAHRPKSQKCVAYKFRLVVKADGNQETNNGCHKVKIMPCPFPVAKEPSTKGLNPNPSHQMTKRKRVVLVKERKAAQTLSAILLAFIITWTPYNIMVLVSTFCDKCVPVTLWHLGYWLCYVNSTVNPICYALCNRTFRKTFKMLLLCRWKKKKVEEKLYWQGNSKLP

Muscarinic acetylcholine receptor M3, sequence (P20309 whole entry): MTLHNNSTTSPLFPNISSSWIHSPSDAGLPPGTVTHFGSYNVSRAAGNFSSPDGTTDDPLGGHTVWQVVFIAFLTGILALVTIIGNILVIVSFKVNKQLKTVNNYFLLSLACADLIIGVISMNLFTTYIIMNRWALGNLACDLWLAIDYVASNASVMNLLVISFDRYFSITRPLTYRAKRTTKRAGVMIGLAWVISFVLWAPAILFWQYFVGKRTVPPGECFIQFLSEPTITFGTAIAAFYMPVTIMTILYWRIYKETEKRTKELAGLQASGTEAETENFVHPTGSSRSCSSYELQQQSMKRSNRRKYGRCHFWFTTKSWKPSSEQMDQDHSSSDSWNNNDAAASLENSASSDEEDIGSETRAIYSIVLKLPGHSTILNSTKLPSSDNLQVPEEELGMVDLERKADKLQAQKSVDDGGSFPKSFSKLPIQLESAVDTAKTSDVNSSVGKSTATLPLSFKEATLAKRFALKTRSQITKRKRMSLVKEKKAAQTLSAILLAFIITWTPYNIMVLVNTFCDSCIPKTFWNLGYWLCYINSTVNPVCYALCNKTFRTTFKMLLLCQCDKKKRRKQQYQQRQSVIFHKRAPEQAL

## COc1ccc(CCNC(=O)OCC2(c3ccccc3)CCN(C)CC2)cc1OC
[1]
  Ki: 5.09 µM
[2]
  Ki: 4.03 µM
[3]
  Ki: 5.41 µM

## COc1ccc(CCOC(=O)C2(c3ccccc3)CCN(C)CC2)cc1OC
[1]
  Ki: 10.8 µM
[2]
  Ki: 5.26 µM
[3]
  Ki: 6.95 µM

## COc1ccc(CCNC(=O)C2(c3ccccc3)CCN(C)CC2)cc1OC
[1]
  Ki: > 30 µM
[2]
  Ki: > 10 µM
[3]
  Ki: > 30 µM

## COc1ccc(CCNC(=O)NCC2(c3ccccc3)CCN(C)CC2)cc1
[1]
  Ki: 5.4 µM
[2]
  Ki: 3.55 µM
[3]
  Ki: 4.3 µM

## COc1ccc(CCC(=O)NCC2(c3ccccc3)CCN(C)CC2)cc1
[1]
  Ki: 3.44 µM
[2]
  Ki: 1.54 µM
[3]
  Ki: 1.81 µM

## COc1ccc(CCOC(=O)NCC2(c3ccccc3)CCN(C)CC2)cc1
[1]
  Ki: 2.91 µM
[2]
  Ki: 2.3 µM
[3]
  Ki: 2.05 µM

## COc1ccc(CCC(=O)NCC2(c3ccccc3)CCN(C)CC2)cc1OC
[1]
  Ki: > 10 µM
[2]
  Ki: > 30 µM
[3]
  Ki: > 10 µM

## COc1ccc(CCNC(=O)NCC2(c3ccccc3)CCN(C)CC2)cc1OC
[1]
  Ki: > 10 µM
[2]
  Ki: > 10 µM
[3]
  Ki: > 10 µM

## COc1ccc(CCOC(=O)C2(c3ccccc3)CCN(C)CC2)cc1
[1]
  Ki: 1.2 µM
[2]
  Ki: 0.64 µM
[3]
  Ki: 0.87 µM

## COc1ccc(CCC(=O)OCC2(c3ccccc3)CCN(C)CC2)cc1
[1]
  Ki: 0.67 µM
[2]
  Ki: 0.37 µM
[3]
  Ki: 0.38 µM

## COc1ccc(CCNC(=O)C2(c3ccccc3)CCN(C)CC2)cc1
[1]
  Ki: > 10 µM
[2]
  Ki: 3.29 µM
[3]
  Ki: 6.97 µM

## COc1ccc(CCC(=O)OCC2(c3ccccc3)CCN(C)CC2)cc1OC
[1]
  Ki: 3.63 µM
[2]
  Ki: 4.6 µM
[3]
  Ki: 2.14 µM
